Test results published in ChEMBL document CHEMBL1156445, “The rapamycin-binding domain of the protein kinase mammalian target of rapamycin is a destabilizing domain” (J Biol Chem, 2007).
Calls of active or inactive are those of the source. The rule behind the calls is not given here.

What was measured:
Assay type in all cases: cell-based
[1] = tested on: NIH3T3; experiment: Effect on stability of wild-type FKBP12-rapamycin binding domain protein expressed in mouse NIH3T3 cells assessed as increase in yellow fluorescent protein fluorescence level at 10 nM after 24 hrs by flow cytometry
Method in brief: (§1)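 NIH3T3 cells stably transduced with wtFRB-YFP, treated with iRap (10 nM to 10 μM). YFP fluorescence monitored by flow cytometry over 24 h, 10,000 events per sample. Mean fluorescence intensity expressed relative to the overall highest value; duplicate.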

[2] = Activation of FKBP12-rapamycin binding domain I2021T W2023R K2045L S2112P stop codon mutant in african green monkey COS1 cells after 16 hrs assessed as induction of secreted alkaline phosphatase expression assay; conditions: COS-1, 16 h
Method in brief: (§2)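 COS-1 cells co-transfected by electroporation with Gal4BD-FKBP (pBJ5-GF3E), VP16AD-FRB (pBJ5-FRBVE, wild-type or mutant FRB) and SeAP reporter (pG5IL2SX). Cells treated in quadruplicate for 16 h with iRap (0.5-500 nM) or rapamycin (0.05-50 nM). SeAP read as fluorescence from methylumbelliferylphosphate substrate. EC50 derived from curve fits of mean (±SEM).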

[3] = Activation of FKBP12-rapamycin binding domain I2021T M2058V G2061D K2066R K2090R S2091L stop codon mutant in african green monkey COS1 cells after 16 hrs assessed as induction of secreted alkaline phosphatase expression assay; conditions: COS-1, 16 h; method in brief: as §2
[4] = Activation of FKBP12-rapamycin binding domain H2024R stop codon mutant protein in african green monkey COS1 cells after 16 hrs assessed as induction of secreted alkaline phosphatase expression assay; conditions: COS-1, 16 h; method in brief: as §2
[5] = tested on: 293T; experiment: Effect on stability of wild-type FKBP12-rapamycin binding domain protein expressed in human 293T cells assessed as increase in yellow fluorescent protein fluorescence level at 1 uM after 24 hrs by flow cytometry
Method in brief: (§3)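 FRB (mTOR residues 2015-2114, wild-type or mutant) fused to N-terminus of YFP in pBMN. NIH3T3 cells stably transduced with retrovirus from ΦNX cells; 293T cells transiently transfected (wild-type only). Cells mock-treated or given 1 μM iRap for 24 h, then trypsinized, PBS-washed and analysed by flow cytometry (10,000 events). Mean fluorescence intensity, triplicate.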

[6] = Activation of FKBP12-rapamycin binding domain E2067G stop codon mutant in african green monkey COS1 cells after 16 hrs assessed as induction of secreted alkaline phosphatase expression assay; conditions: COS-1, 16 h; method in brief: as §2
[7] = Activation of FKBP12-rapamycin binding domain T2068S E2080G stop codon mutant in african green monkey COS1 cells after 16 hrs assessed as induction of secreted alkaline phosphatase expression assay; conditions: COS-1, 16 h; method in brief: as §2
[8] = Activation of FKBP12-rapamycin binding domain mutant in african green monkey COS1 cells after 16 hrs assessed as induction of secreted alkaline phosphatase expression assay; conditions: COS-1, 16 h; method in brief: as §2
[9] = tested on: NIH3T3; experiment: Effect on stability of FKBP12-rapamycin binding domain H2024R stop codon mutant expressed in mouse NIH3T3 cells assessed as increase in yellow fluorescent protein fluorescence level at 1 uM after 24 hrs by flow cytometry; method in brief: as §3
[10] = Activation of FKBP12-rapamycin binding domain I2021T E2029G L2037S stop codon mutant in african green monkey COS1 cells after 16 hrs assessed as induction of secreted alkaline phosphatase expression assay; conditions: COS-1, 16 h; method in brief: as §2
[11] = Activation of FKBP12-rapamycin binding domain S2069P M2079I stop codon mutant in african green monkey COS1 cells after 16 hrs assessed as induction of secreted alkaline phosphatase expression assay; conditions: COS-1, 16 h; method in brief: as §2
[12] = Activation of FKBP12-rapamycin binding domain A2020V I2021T D2096G stop codon mutant in african green monkey COS1 cells after 16 hrs assessed as induction of secreted alkaline phosphatase expression assay; conditions: COS-1, 16 h; method in brief: as §2
[13] = Activation of FKBP12-rapamycin binding domain M2026V E2049G stop codon mutant in african green monkey COS1 cells after 16 hrs assessed as induction of secreted alkaline phosphatase expression assay; conditions: COS-1, 16 h; method in brief: as §2
[14] = Activation of FKBP12-rapamycin binding domain T2064I Y2074H K2090R stop codon mutant in african green monkey COS1 cells after 16 hrs assessed as induction of secreted alkaline phosphatase expression assay; conditions: COS-1, 16 h; method in brief: as §2
[15] = Activation of FKBP12-rapamycin binding domain I2021T A2100V stop codon mutant in african green monkey COS1 cells after 16 hrs assessed as induction of secreted alkaline phosphatase expression assay; conditions: COS-1, 16 h; method in brief: as §2
[16] = Activation of FKBP12-rapamycin binding domain K2066R D2077G stop codon mutant in african green monkey COS1 cells after 16 hrs assessed as induction of secreted alkaline phosphatase expression assay; conditions: COS-1, 16 h; method in brief: as §2
[17] = Activation of FKBP12-rapamycin binding domain R2110 mutant in african green monkey COS1 cells after 16 hrs assessed as induction of secreted alkaline phosphatase expression assay; conditions: COS-1, 16 h; method in brief: as §2
[18] = Activation of FKBP12-rapamycin binding domain I2021T K2045E E2049G M2057T E2083K stop codon mutant in african green monkey COS1 cells after 16 hrs assessed as induction of secreted alkaline phosphatase expression assay; conditions: COS-1, 16 h; method in brief: as §2
[19] = tested on: NIH3T3; experiment: Effect on stability of FKBP12-rapamycin binding domain N2043S stop codon mutant expressed in mouse NIH3T3 cells assessed as increase in yellow fluorescent protein fluorescence level at 1 uM after 24 hrs by flow cytometry; method in brief: as §3
[20] = tested on: NIH3T3; experiment: Effect on stability of wild-type FKBP12-rapamycin binding domain protein expressed in mouse NIH3T3 cells assessed as increase in yellow fluorescent protein fluorescence level at 100 nM after 24 hrs by flow cytometry; method in brief: as §1
[21] = Activation of wild-type FKBP12-rapamycin binding domain protein in african green monkey COS1 cells after 16 hrs assessed as induction of secreted alkaline phosphatase expression assay; conditions: COS-1, 16 h; method in brief: as §2
[22] = Activation of FKBP12-rapamycin binding domain S2069P stop codon mutant in african green monkey COS1 cells after 16 hrs assessed as induction of secreted alkaline phosphatase expression assay; conditions: COS-1, 16 h; method in brief: as §2
[23] = Activation of FKBP12-rapamycin binding domain I2021V stop codon mutant in african green monkey COS1 cells after 16 hrs assessed as induction of secreted alkaline phosphatase expression assay; conditions: COS-1, 16 h; method in brief: as §2
[24] = tested on: NIH3T3; experiment: Effect on stability of wild-type FKBP12-rapamycin binding domain protein expressed in mouse NIH3T3 cells assessed as increase in yellow fluorescent protein fluorescence level at 1 uM after 24 hrs by flow cytometry; method in brief: as §3
[25] = tested on: NIH3T3; experiment: Effect on stability of FKBP12-rapamycin binding domain T2068S E2080G stop codon mutant expressed in mouse NIH3T3 cells assessed as increase in yellow fluorescent protein fluorescence level at 1 uM after 24 hrs by flow cytometry; method in brief: as §3
[26] = tested on: NIH3T3; experiment: Effect on stability of FKBP12-rapamycin binding domain K2066R D2077G stop codon mutant expressed in mouse NIH3T3 cells assessed as increase in yellow fluorescent protein fluorescence level at 1 uM after 24 hrs by flow cytometry; method in brief: as §3
[27] = Activation of FKBP12-rapamycin binding domain stop codon>Leu mutant in african green monkey COS1 cells after 16 hrs assessed as induction of secreted alkaline phosphatase expression assay; conditions: COS-1, 16 h; method in brief: as §2
[28] = Activation of FKBP12-rapamycin binding domain C2085R stop codon mutant in african green monkey COS1 cells after 16 hrs assessed as induction of secreted alkaline phosphatase expression assay; conditions: COS-1, 16 h; method in brief: as §2
[29] = Activation of FKBP12-rapamycin binding domain N2043S stop codon mutant in african green monkey COS1 cells after 16 hrs assessed as induction of secreted alkaline phosphatase expression assay; conditions: COS-1, 16 h; method in brief: as §2
[30] = Activation of FKBP12-rapamycin binding domain I2017V E2033G stop codon mutant in african green monkey COS1 cells after 16 hrs assessed as induction of secreted alkaline phosphatase expression assay; conditions: COS-1, 16 h; method in brief: as §2
[31] = tested on: NIH3T3; experiment: Effect on stability of wild-type FKBP12-rapamycin binding domain protein expressed in mouse NIH3T3 cells assessed as increase in yellow fluorescent protein fluorescence level at 10 uM after 24 hrs by flow cytometry; method in brief: as §1

EC50 [2]: 31.4 nM
EC50 [3]: 100 nM
EC50 [4]: 14.4 nM
EC50 [6]: 45.1 nM
EC50 [7]: 19.3 nM
EC50 [8]: 32.6 nM
EC50 [10]: 88.8 nM
EC50 [11]: 39.1 nM
EC50 [12]: 41.7 nM
EC50 [13]: 39 nM
EC50 [14]: 22.1 nM
EC50 [15]: 67.4 nM
EC50 [16]: 20.4 nM
EC50 [17]: 250 nM
EC50 [18]: 29.7 nM
EC50 [21]: 20.5 nM
EC50 [22]: 42.7 nM
EC50 [23]: 28.1 nM
EC50 [27]: 26 nM
EC50 [28]: 33.4 nM
EC50 [29]: 24.9 nM
EC50 [30]: 23 nM
Compound: CO[C@@H]1C[C@H](C[C@@H](C)[C@@H]2CC(=O)[C@H](C)/C=C(\C)[C@@H](O)[C@@H](OC)C(=O)[C@H](C)C[C@H](C)/C=C/C=C/C=C(\C)[C@@H](c3[nH]c4ccccc4c3C)C[C@@H]3CC[C@@H](C)[C@@](O)(O3)C(=O)C(=O)N3CCCC[C@H]3C(=O)O2)CC[C@H]1O
Activity [1]: Active
Activity [5]: Active
Activity [9]: 4
Activity [19]: 8
Activity [20]: Active
Activity [24]: 10
Activity [25]: 5
Activity [26]: 7
Activity [31]: Active
